The target in assay [1] is T1, Dihydrofolate reductase (Homo sapiens, UniProt P00374).
T1 sequence (P00374 whole entry): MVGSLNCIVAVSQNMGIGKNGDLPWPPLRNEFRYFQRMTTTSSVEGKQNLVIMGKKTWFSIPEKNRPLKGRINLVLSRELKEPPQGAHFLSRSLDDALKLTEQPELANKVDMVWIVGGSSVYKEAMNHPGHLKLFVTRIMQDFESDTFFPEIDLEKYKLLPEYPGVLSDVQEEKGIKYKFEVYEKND
The assay can be described thus: Competitive inhibition of human dihydrofolate reductase by spectrophotometry.

Assay [2] deals with NCI-H460. The assay can be described thus: Cytotoxicity against human NCI-H460 cells assessed as cell growth at 10^-4 M after 48 hrs by alamar blue assay relative to untreated control. Type of assay: functional. The conditions noted are these: NCI-H460, 48 h, read-out: Activity. Summed up:
(§1)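 Three-cell-line prescreen. Each line was inoculated and preincubated on a microtiter plate, then the agent was added at a single concentration (10^-4 or 10^-5 M) and incubated 48 h. Endpoint was measured with alamar blue, and growth is reported as a percentage of untreated control cells.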
(In general: Resazurin is reduced to fluorescent resorufin, in cell work by metabolically active cells.)

Assay [3] has as its system MCF7. Briefly: Cytotoxicity against human MCF7 cells assessed as cell growth at 10^-4 M after 48 hrs by alamar blue assay relative to untreated control. The class given is functional. The conditions noted are these: MCF7, 48 h, read-out: Activity. Summed up: as §1
Assay [4] has as its system SF-268. Briefly: Cytotoxicity against human SF268 cells assessed as cell growth at 10^-4 M after 48 hrs by alamar blue assay relative to untreated control. The class given is functional. The conditions noted are these: SF-268, 48 h, read-out: Activity. Summed up:
(§2)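 Three-cell-line prescreen at NCI. Each line was seeded and pre-incubated, then given a single concentration (10^-4 or 10^-5 M) and incubated for 48 h. The end-point was alamar blue. The value is percent growth of treated cells versus untreated control cells, with negative numbers indicating cell kill.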

Assay [5] has as its target Thymidylate synthase (Homo sapiens, UniProt P04818). The assay can be described thus: Competitive inhibition of human thymidylate synthase by spectrophotometry.
Assay [6] has as its target Dihydrofolate reductase (Homo sapiens) (UniProt P00374). Briefly: Competitive inhibition of human dihydrofolate reductase at 10 uM by spectrophotometry.
In assay [7] the test system is SF-268. The assay can be described thus: Cytotoxicity against human SF268 cells assessed as cell growth at 10^-5 M after 48 hrs by alamar blue assay relative to untreated control. The conditions noted are these: SF-268, 48 h, read-out: Activity. Type of assay: functional. Summed up: as §2
For assay [8], the system named is NCI-H460. The assay can be described thus: Cytotoxicity against human NCI-H460 cells assessed as cell growth at 10^-5 M after 48 hrs by alamar blue assay relative to untreated control. The class given is functional. The conditions noted are these: NCI-H460, 48 h, read-out: Activity. Summed up: as §1
Assay [9] has as its system MCF7. Briefly: Cytotoxicity against human MCF7 cells assessed as cell growth at 10^-5 M after 48 hrs by alamar blue assay relative to untreated control. The conditions noted are these: MCF7, 48 h, read-out: Activity. The class given is functional. Summed up: as §1

pKi: −log10 of the molar value. The source made the active and inactive calls. The rule behind the calls is not given here.

26 compounds from ChEMBL document CHEMBL3120154, “2-[N-Alkyl(R-phenyl)-aminomethyl]-3-phenyl-7-trifluoromethylquinoxalines as anticancer agents inhibitors of folate enzymes” (Eur J Med Chem, 2014) can be followed below.

`CCOC(=O)CC[C@H](NC(=O)c1ccc(N(CC)Cc2nc3cc(C(F)(F)F)ccc3nc2-c2ccccc2)cc1)C(=O)OCC` gave a pKi in assay [1] of 5.40.

In the case of `C#CCN(Cc1nc2cc(C(F)(F)F)ccc2nc1-c1ccccc1)c1ccc(Cl)cc1`, the results for the growth at 100 µM in assay [2], in [3] and in assay [4] were 85%, 67% and 84%, respectively. The compound further gave a negative logarithm of the Ki (pKi) in [1] of 5.40.

On to `C#CCN(Cc1nc2cc(C(F)(F)F)ccc2nc1-c1ccccc1)c1cc(OC)c(OC)c(OC)c1`, for which the growth at 100 µM in assay [2] is 104%; in [3], 64%; in assay [4], 102%. Moreover, the pKi is 5.30 in assay [5] and 5.40 in [1].

For the compound `CCN(Cc1nc2cc(C(F)(F)F)ccc2nc1-c1ccccc1)c1ccc(OC)cc1`, the growth at 100 µM in assay [2] stood at 63%; in [3] it was 54%; in [4] it was 89%. The negative-log Ki (pKi) in [1] was 5.15.

Turning to `CCOC(=O)Cc1ccc(N(C)Cc2nc3cc(C(F)(F)F)ccc3nc2-c2ccccc2)cc1`, the growth at 100 µM came to 125% in assay [2], 105% in assay [3] and 107% in [4]. The inhibition entry in assay [6] was “inactive”.

Take `CCN(Cc1nc2cc(C(F)(F)F)ccc2nc1-c1ccccc1)c1ccc(F)c(F)c1`: the growth at 10 µM stood at 94% in [7], 81% in assay [8] and 73% in assay [9]. The compound also showed a pKi in [1] of 5.30.

In the case of `CN(Cc1nc2cc(C(F)(F)F)ccc2nc1-c1ccccc1)c1ccc(F)cc1`, the results for the growth at 100 µM in assay [2], in assay [3] and in assay [4] were 119%, 180% and 125%, respectively. The same compound showed a negative logarithm of the Ki (pKi) in [1] of 5.30.

For `CN(Cc1nc2cc(C(F)(F)F)ccc2nc1-c1ccccc1)c1ccc(F)c(F)c1`, the growth at 10 µM amounted to 97% in assay [7], 88% in assay [8] and 114% in [9]. Further, the pKi in [5] was 6.57; in [1] it was 5.40.

With `C#CCN(Cc1nc2cc(C(F)(F)F)ccc2nc1-c1ccccc1)c1ccc(C(F)(F)F)cc1F`, the growth at 100 µM came out at 61% in [2], 87% in assay [3] and 110% in assay [4].

For the compound `C#CCN(Cc1nc2cc(C(F)(F)F)ccc2nc1-c1ccccc1)c1ccc(OC)cc1`, the results for the growth at 100 µM in [2], in [3] and in assay [4] were 98%, 82% and 103%, respectively. In addition, the pKi in [1] is 5.52.

For the compound `CCN(Cc1nc2cc(C(F)(F)F)ccc2nc1-c1ccccc1)c1ccc(C)cc1`, the negative-log Ki (pKi) in assay [1] is 5.40.

`CN(Cc1nc2cc(C(F)(F)F)ccc2nc1-c1ccccc1)c1ccc(Cl)cc1`: the growth at 10 µM in [7] turned out to be 108%; in assay [8] it was 118%; in [9] it was 109%. Also, the pKi in assay [1] is 5.30.

Turning to `Cc1ccc(N(C)Cc2nc3cc(C(F)(F)F)ccc3nc2-c2ccccc2)cc1`, the results for the growth at 10 µM in assay [7], in assay [8] and in assay [9] were 121%, 116% and 115%, respectively. The compound also had a negative-log Ki (pKi) in assay [1] of 4.96.

Turning to `CCOC(=O)CC[C@H](NC(=O)c1ccc(N(C)Cc2nc3cc(C(F)(F)F)ccc3nc2-c2ccccc2)cc1)C(=O)OCC`, the pKi in [1] is 6.70.

Regarding `COc1ccc(N(C)Cc2nc3cc(C(F)(F)F)ccc3nc2-c2ccccc2)cc1`, the growth at 100 µM in assay [2] came to 125%; in [3] it was 105%; in [4], 107%. For the same compound, the pKi in assay [1] is 5.52.

In assay [1], `CCOC(=O)Cc1ccc(N(CC)Cc2nc3cc(C(F)(F)F)ccc3nc2-c2ccccc2)cc1` showed a pKi of 5.52.

Turning to `CCN(Cc1nc2cc(C(F)(F)F)ccc2nc1-c1ccccc1)c1ccc(Cl)cc1`, the growth at 100 µM stood at 68% in assay [2], 46% in assay [3] and 81% in assay [4]. Moreover, the pKi in [1] is 5.52.

`C#CCN(Cc1nc2cc(C(F)(F)F)ccc2nc1-c1ccccc1)c1ccc(CC(=O)OCC)cc1`: the growth at 100 µM was 115% in [2], 106% in [3] and 111% in assay [4]. The negative-log Ki (pKi) in assay [1] was 5.52.

In [1], `CN(Cc1nc2cc(C(F)(F)F)ccc2nc1-c1ccccc1)c1ccc(OC(F)(F)F)cc1` had a negative logarithm of the Ki (pKi) of 5.52.

For `COc1cc(N(C)Cc2nc3cc(C(F)(F)F)ccc3nc2-c2ccccc2)cc(OC)c1OC`, the results for the growth at 100 µM in assay [2], in assay [3] and in [4] were 77%, 61% and 97%, respectively. Besides, the pKi in [1] was 5.30.

With `C#CCN(Cc1nc2cc(C(F)(F)F)ccc2nc1-c1ccccc1)c1ccccc1Cl`, the growth at 100 µM in assay [2] worked out at 101%; in [3], 102%; in assay [4], 87%. Besides, the negative logarithm of the Ki (pKi) in assay [1] is 5.70.

Regarding `COc1ccc(N(C)Cc2nc3cc(C(F)(F)F)ccc3nc2-c2ccccc2)cc1OC`, the growth at 100 µM in assay [2] stood at 88%; in [3] it was 54%; in [4], 103%. Further, the negative-log Ki (pKi) in [1] was 5.10.

With `CCN(Cc1nc2cc(C(F)(F)F)ccc2nc1-c1ccccc1)c1ccc(OC(F)(F)F)cc1`, the growth at 100 µM came out at 83% in assay [2], 61% in [3] and 85% in assay [4]. The pKi in [1] was 5.30.

`CCN(Cc1nc2cc(C(F)(F)F)ccc2nc1-c1ccccc1)c1ccc(F)cc1`: the growth at 10 µM in [7] was found to be 102%; in assay [8] it was 92%; in assay [9], 103%. For the same compound, the negative logarithm of the Ki (pKi) in [1] was 5.52.

As for `C#CCN(Cc1nc2cc(C(F)(F)F)ccc2nc1-c1ccccc1)c1ccc(OC)c(OC)c1`, the growth at 100 µM in assay [2] came out at 80%; in [3] it was 119%; in assay [4] it was 109%. In [1], this compound showed a pKi of 5.52.

`CCN(Cc1nc2cc(C(F)(F)F)ccc2nc1-c1ccccc1)c1cc(OC)c(OC)c(OC)c1` had a negative-log Ki (pKi) in [1] of 5.22.

As usually defined, the pKi is the negative decadic logarithm of the Ki, by convention in mol/L.
